Data published in ChEMBL document CHEMBL3808280, “GroEL/ES inhibitors as potential antibiotics” (Bioorg Med Chem Lett, 2016).

Assays:
E. coli GroEL/ES [1] = target: T1, E. coli GroEL/ES (Escherichia coli, UniProt P0A6F5); experiment: (§1) Inhibition of Escherichia coli GroEL/GroES using Escherichia coli GroEL expressed in Escherichia coli DH5alpha cells and Escherichia coli GroES expressed in Escherichia coli BL21(DE3) cells assessed as inhibition of denatured rhodanese refolding by measuring reduction in thiocyanate production incubated for 60 mins by micro plate reader analysis
Procedure, shortened: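 Urea-denatured rhodanese bound to GroEL/GroES in folding buffer containing thiosulfate. After 60 min at 37°C, thiocyanate reaction (KCN, thiosulfate, phosphate) run, then formaldehyde quench and ferric nitrate added. Fe(SCN)3 read at 460 nm after 15 min RT, with protein-free baseline plates.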

E. coli GroEL/ES [2] = target: T1, E. coli GroEL/ES; experiment: Inhibition of Escherichia coli GroEL/GroES using Escherichia coli GroEL expressed in Escherichia coli DH5alpha cells and Escherichia coli GroES expressed in Escherichia coli BL21(DE3) cells assessed as reduction in native refolded rhodanese-mediated thiocyanate production by micro plate reader analysis
E. coli GroEL/ES [3] = target: T1, E. coli GroEL/ES; experiment: Inhibition of Escherichia coli GroEL/GroES using Escherichia coli GroEL expressed in Escherichia coli DH5alpha cells and Escherichia coli GroES expressed in Escherichia coli BL21(DE3) cells assessed as reduction in pig heart native refolded MDH-mediated NADH production by micro plate reader analysis
Procedure, shortened: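 Native MDH counter-screen. GroEL/ES-dMDH refolding run 60 min at 37°C, then EDTA-quenched without compound. IC50 averaged from at least triplicate.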

E. coli GroEL/ES [4] = target: T1, E. coli GroEL/ES; experiment: as §1, with “pig heart MDH” for “rhodanese”, “NADH” for “thiocyanate”
Procedure, shortened: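 Denatured MDH (guanidine-HCl/DTT, 30 min RT) bound to GroEL with GroES in Tris pH 7.4, KCl, MgCl2, DTT buffer. 60 min at 37°C, EDTA quench to 100 mM. Refolded MDH activity read with mesoxalate/NADH at 340 nm. Log-averaged IC50 from replicates.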

E. coli GroEL/ES [5] = target: T1, E. coli GroEL/ES; experiment: Inhibition of Escherichia coli GroEL/GroES using Escherichia coli GroEL expressed in Escherichia coli DH5alpha cells and Escherichia coli GroES expressed in Escherichia coli BL21(DE3) cells assessed as reduction in denatured pig heart MDH ATPase activity by malachite green dye based assay
Escherichia coli [6] = experiment: Antibacterial activity against Escherichia coli DH5alpha assessed as reduction in bacterial growth incubated for 6 to 8 hrs; type: functional, organism-based; details: DH5[alpha]
Escherichia coli [7] = experiment: Antibacterial activity against acrB-deficient Escherichia coli MC4100 assessed as reduction in bacterial growth incubated for 6 to 8 hrs; type: functional, organism-based
Escherichia coli [8] = experiment: Antibacterial activity against Escherichia coli SM101 assessed as reduction in bacterial growth incubated for 12 hrs by UV-Vis spectrophotometric analysis; type: functional, organism-based; details: SM101, 12 h
Bacillus subtilis = experiment: Antibacterial activity against Bacillus subtilis 168 assessed as reduction in bacterial growth incubated for 6 to 8 hrs; type: functional, organism-based; details: subsp. subtilis str. 168
Enterococcus faecium = experiment: Antibacterial activity against multidrug resistant Enterococcus faecium NCTC 7171 (ATCC 19434) assessed as reduction in bacterial growth incubated for 6 to 8 hrs; type: functional, organism-based
Procedure, shortened: (§2)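 Broth proliferation assay. S. aureus and MRSA grown in ATCC Medium 18, other pathogens in Brain Heart Infusion. Stagnant incubation at 37°C under breathable seal. OD600 read at mid-log (6-8 h) and corrected with bacteria-free baseline plates. EC50 by variable-slope nonlinear fit, at least triplicate.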

Staphylococcus aureus [9] = experiment: Antibacterial activity against methicillin resistant Staphylococcus aureus subsp. aureus HPV107 (ATCC BAA-44) assessed as reduction in bacterial growth incubated for 6 to 8 hrs; type: functional, organism-based; procedure, shortened: as §2
HSP60/HSP10 [10] = target: T2, HSP60/HSP10 (Homo sapiens, UniProt P10809); experiment: Inhibition of human HSP60/HSP10 expressed in Escherichia coli Rosetta2(DE3) cells assessed as inhibition of denatured pig heart MDH refolding by measuring reduction in NADH production incubated for 60 mins by micro plate reader analysis
Procedure, shortened: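 Pig heart MDH was denatured in guanidine-HCl (dMDH) and complexed with HSP60, then HSP10, in Tris pH 7.4/KCl/MgCl2/DTT buffer. EDTA quench (100 mM final); refolded MDH activity was followed with mesoxalate/NADH at 340 nm.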

HSP60/HSP10 [11] = target: T2, HSP60/HSP10; experiment: Inhibition of human HSP60/HSP10 expressed in Escherichia coli Rosetta2(DE3) cells assessed as reduction in denatured pig heart MDH ATPase activity by malachite green dye based assay
[12] = Cytotoxicity against human THLE3 cells assessed as reduction in cell viability after 48 hrs by alamar blue assay; type: cell-based; details: THLE3, 48 h
HEK293 = experiment: Cytotoxicity against HEK293 cells assessed as reduction in cell viability after 48 hrs by alamar blue assay; type: cell-based; details: Homo sapiens, HEK293, 48 h
[13] = test system: Klebsiella pneumoniae subsp. pneumoniae; experiment: Antibacterial activity against multidrug resistant Klebsiella pneumoniae subsp. pneumoniae NCTC 9633 (ATCC 13883) assessed as reduction in bacterial growth incubated for 6 to 8 hrs; type: functional, organism-based; procedure, shortened: as §2
Acinetobacter baumannii = experiment: Antibacterial activity against multidrug resistant Acinetobacter baumannii 2208 (ATCC 19606) assessed as reduction in bacterial growth incubated for 6 to 8 hrs; type: functional; procedure, shortened: as §2
Pseudomonas aeruginosa = experiment: Antibacterial activity against multidrug resistant Pseudomonas aeruginosa NCTC 10332 (ATCC 10145) assessed as reduction in bacterial growth incubated for 6 to 8 hrs; type: functional, organism-based; procedure, shortened: as §2
Enterobacter cloacae = experiment: Antibacterial activity against multidrug resistant Enterobacter cloacae subsp. cloacae CDC 442-68 (ATCC 13047) assessed as reduction in bacterial growth incubated for 6 to 8 hrs; type: functional, organism-based; procedure, shortened: as §2
Staphylococcus aureus [14] = experiment: Antibacterial activity against methicillin susceptible Staphylococcus aureus subsp. aureus Seattle 1945 (ATCC 25923) assessed as reduction in bacterial growth incubated for 6 to 8 hrs

T1 sequence (P0A6F5 whole entry, looked up): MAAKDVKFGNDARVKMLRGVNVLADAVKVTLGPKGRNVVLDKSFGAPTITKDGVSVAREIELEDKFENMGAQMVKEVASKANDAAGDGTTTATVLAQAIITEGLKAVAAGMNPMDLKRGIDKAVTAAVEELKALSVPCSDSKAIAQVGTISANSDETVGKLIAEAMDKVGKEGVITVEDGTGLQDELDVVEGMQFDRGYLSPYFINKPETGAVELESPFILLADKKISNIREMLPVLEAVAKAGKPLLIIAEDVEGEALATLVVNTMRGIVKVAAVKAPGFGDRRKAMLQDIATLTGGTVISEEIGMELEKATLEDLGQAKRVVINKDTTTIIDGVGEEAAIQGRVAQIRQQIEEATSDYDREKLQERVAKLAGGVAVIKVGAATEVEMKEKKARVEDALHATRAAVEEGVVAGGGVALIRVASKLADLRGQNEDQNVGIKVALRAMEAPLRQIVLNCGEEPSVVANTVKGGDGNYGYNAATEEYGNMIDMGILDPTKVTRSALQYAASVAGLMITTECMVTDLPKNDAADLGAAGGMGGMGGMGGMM
T2 sequence (P10809 whole entry): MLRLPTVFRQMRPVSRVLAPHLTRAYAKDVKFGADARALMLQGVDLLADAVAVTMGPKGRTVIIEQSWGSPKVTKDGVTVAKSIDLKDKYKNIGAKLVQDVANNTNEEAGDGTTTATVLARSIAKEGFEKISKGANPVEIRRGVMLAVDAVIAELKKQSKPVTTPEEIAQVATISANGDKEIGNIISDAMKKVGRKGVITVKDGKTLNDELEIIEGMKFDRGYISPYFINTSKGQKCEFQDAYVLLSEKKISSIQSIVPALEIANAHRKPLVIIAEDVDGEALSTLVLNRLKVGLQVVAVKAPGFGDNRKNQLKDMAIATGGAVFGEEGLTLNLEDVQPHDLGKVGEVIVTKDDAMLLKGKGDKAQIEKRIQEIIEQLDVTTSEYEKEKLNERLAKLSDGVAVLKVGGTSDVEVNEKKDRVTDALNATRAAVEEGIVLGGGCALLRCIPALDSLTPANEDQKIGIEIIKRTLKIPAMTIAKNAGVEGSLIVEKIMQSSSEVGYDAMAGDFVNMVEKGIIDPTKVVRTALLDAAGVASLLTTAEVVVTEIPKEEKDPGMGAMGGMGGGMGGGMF
T2 sequence (P61604 whole entry, further chain): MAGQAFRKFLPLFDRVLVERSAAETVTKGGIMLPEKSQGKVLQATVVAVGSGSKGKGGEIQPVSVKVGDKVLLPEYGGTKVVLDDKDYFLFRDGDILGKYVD

| Compound | IC50 (E. coli GroEL/ES [1]) [µM] | IC50 (E. coli GroEL/ES [2]) [µM] | IC50 (E. coli GroEL/ES [3]) [µM] | IC50 (E. coli GroEL/ES [4]) [µM] | IC50 (E. coli GroEL/ES [5]) [µM] | EC50 (Escherichia coli [6]) [µM] | EC50 (Escherichia coli [7]) [µM] | EC50 (Escherichia coli [8]) [µM] | EC50 (Bacillus subtilis) [µM] | EC50 (Enterococcus faecium) [µM] | EC50 (Staphylococcus aureus [9]) [µM] | IC50 (HSP60/HSP10 [10]) [µM] | IC50 (HSP60/HSP10 [11]) [µM] | EC50 [12] [µM] | EC50 (HEK293) [µM] | EC50 [13] [µM] | EC50 (Acinetobacter baumannii) [µM] | EC50 (Pseudomonas aeruginosa) [µM] | EC50 (Enterobacter cloacae) [µM] | EC50 (Staphylococcus aureus [14]) [µM] |
| --- | --- | --- | --- | --- | --- | --- | --- | --- | --- | --- | --- | --- | --- | --- | --- | --- | --- | --- | --- | --- |
| O=C(CC1Nc2cccc3cccc(c23)NC1=O)Nc1cccc([N+](=O)[O-])c1 (configuration not stated) | 11 | 10 | > 62.5 | 42 | 217 | > 100 | > 100 | 68 | 72 | 15 | 54 | > 100 | > 250 | 61 | 62 | > 100 | > 100 | > 100 | > 100 | 84 |
| Nc1nnc(SCC(=O)c2ccc(-c3ccccc3)cc2)s1 | 79 |  | > 62.5 |  | 107 | > 100 | > 100 | > 100 | > 100 | > 100 | > 100 | > 100 | > 250 | > 100 | > 100 | > 100 | > 100 | > 100 | > 100 | > 100 |
| O=C1/C(=C/c2ccc(O)c(O)c2)SC(=S)N1c1ccc(O)cc1 | 0.58 | 14 | > 62.5 | 0.69 | > 250 | > 100 | 92 | 27 | 25 | 90 | 9.1 | 4.9 | > 250 | 16 | 23 | > 100 | 58 | > 100 | > 100 | 14 |
| COC(=O)c1ccc(-c2ccc(/C=C3/SC(=S)NC3=O)o2)cc1 | 3 | 8.1 | > 62.5 | 4.8 | > 250 | > 100 | > 100 | 7.6 | 16 | > 100 | 1.5 | 16 | > 250 | 41 | 44 | > 100 | > 100 | > 100 | > 100 | 13 |
| O=C(/C=C/c1ccc([N+](=O)[O-])cc1)c1ccc(O)c(O)c1 | 0.83 | 12 | > 62.5 | 1.2 | 216 | > 100 | > 100 | 48 | > 100 | > 100 | 40 | 5.2 | > 250 | 9.9 | 12 | > 100 | > 100 | > 100 | > 100 | 23 |
| O=C(/C=C/c1cccc([N+](=O)[O-])c1)c1ccc(NC(=O)c2ccco2)cc1 | 1.4 | > 100 | > 62.5 | 0.93 | 80 | > 100 | > 100 | 76 | > 100 | > 100 | > 100 | 1.6 | > 250 | > 100 | > 100 | > 100 | > 100 | > 100 | > 100 | > 100 |
| O=C(/C=C/c1ccco1)c1ccc(NC(=O)c2cccs2)cc1 | 2.3 | > 100 | > 62.5 | 3.6 | > 250 | > 100 | > 100 | > 100 | > 100 | > 100 | 61 | 8.2 | > 250 | 34 | 55 | > 100 | > 100 | > 100 | > 100 | > 100 |
| CNC(=O)Oc1c(Br)cc2sc(=O)oc2c1Br | 0.89 | 5.3 | > 62.5 | 2.6 | > 250 | > 100 | > 100 | > 100 | 43 | > 100 | 74 | 1.8 | > 250 | > 100 | > 100 | > 100 | > 100 | > 100 | > 100 | 45 |
| Cc1ccc(S(=O)(=O)Nc2ccc(-c3nc4ccc(NS(=O)(=O)c5ccc(C)cc5)cc4[nH]3)cc2)cc1 | 30 | > 100 | > 62.5 | 7.5 | 119 | > 100 | > 100 | > 100 | > 100 | > 100 | > 100 | 89 | 106 | 29 | 34 | > 100 | > 100 | > 100 | > 100 | > 100 |
| Nc1ccc(Nc2nc(-c3ccc(O)c(O)c3)cs2)cc1 | 1.7 |  | > 62.5 | 2.7 | > 250 | > 100 | > 100 | 84 | > 100 | > 100 | > 100 | 10 | > 250 | > 100 | 98 | > 100 | 81 | > 100 | > 100 | > 100 |
| O=C(Nc1cc([N+](=O)[O-])ccc1O)c1ccc2c(c1)C(=O)N(Cc1ccccc1)C2=O | 28 | > 100 | > 62.5 | 24 | 187 | > 100 | > 100 | > 100 | > 100 | > 100 | 15 | 38 | > 250 | > 100 | > 100 | > 100 | > 100 | 85 | > 100 | > 100 |
